Values belong to the molecule of their own block, whether it stands above or below them.
Legend:
Assay type in all cases: cell-based
[1] = target: T1, Polyunsaturated fatty acid 5-lipoxygenase (Rattus norvegicus) (UniProt P12527); assay: Inhibition of LTB4 in whole cell 5-lipoxygenase assay in an intact rat basophilic leukemia (RBL-1) cell line at 16 uM
T1 sequence (whole entry): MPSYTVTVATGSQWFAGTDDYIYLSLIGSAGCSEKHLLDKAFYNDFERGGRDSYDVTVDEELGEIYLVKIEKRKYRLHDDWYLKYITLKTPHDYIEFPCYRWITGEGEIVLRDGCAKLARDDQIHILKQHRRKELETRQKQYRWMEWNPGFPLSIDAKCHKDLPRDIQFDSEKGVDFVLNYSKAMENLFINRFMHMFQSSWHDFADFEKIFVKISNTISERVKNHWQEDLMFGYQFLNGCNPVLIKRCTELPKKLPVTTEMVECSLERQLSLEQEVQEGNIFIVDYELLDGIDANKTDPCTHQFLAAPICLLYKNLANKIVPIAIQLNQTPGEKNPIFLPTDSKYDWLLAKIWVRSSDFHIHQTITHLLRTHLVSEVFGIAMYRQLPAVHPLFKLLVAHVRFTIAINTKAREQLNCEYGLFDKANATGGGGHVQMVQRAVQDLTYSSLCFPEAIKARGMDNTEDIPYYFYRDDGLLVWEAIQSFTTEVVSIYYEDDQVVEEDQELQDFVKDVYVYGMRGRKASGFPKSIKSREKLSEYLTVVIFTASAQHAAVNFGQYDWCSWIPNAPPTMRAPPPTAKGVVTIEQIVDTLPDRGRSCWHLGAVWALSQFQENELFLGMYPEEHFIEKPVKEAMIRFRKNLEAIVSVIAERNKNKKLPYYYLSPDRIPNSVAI
Method in brief: (§1)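 RBL-1 cells grown at 37 °C in suspension in MEM with 12% FBS under 5% CO₂. Washed in cold PBS pH 7.4 and resuspended at 2 × 10⁶ cells/mL in PBS with 1.0 mM calcium. Preincubated with test agent in 1% DMSO for 10 min at room temperature, then stimulated with A23187 (5 μM) for 7 min at 37 °C. LTB₄ in the supernatant measured by RIA. Percent inhibition taken against vehicle; IC₅₀ by linear regression on log concentration.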

[2] = target: T2, Cyclooxygenase (Rattus norvegicus) (UniProt P35355+Q63921); assay: Inhibition of PGF2-alpha formation in Prostaglandin G/H synthase assay in an intact rat basophilic leukemia (RBL-1) cell line at 16 uM
Method in brief: (§2)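 RBL-1 suspension cultures (MEM, 12% FBS, 37 °C, 5% CO₂) were washed in PBS and held at 2 × 10⁶ cells/mL in PBS containing 1.0 mM Ca. Cells were exposed to compound in 1% DMSO for 10 min at room temperature, then to 5 μM A23187 for 7 min at 37 °C, and chilled on ice to stop. PGF₂α in the supernatant was measured by RIA. Percent inhibition was calculated relative to vehicle-treated cells.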

[3] = target: T3, Cyclooxygenase (Rattus norvegicus, UniProt P35355+Q63921); assay: Inhibition of Prostaglandin G/H synthase mediated PGF2-alpha formation in rat basophilic leukemia (RBL-1) cells
T3 sequence (P35355 whole entry): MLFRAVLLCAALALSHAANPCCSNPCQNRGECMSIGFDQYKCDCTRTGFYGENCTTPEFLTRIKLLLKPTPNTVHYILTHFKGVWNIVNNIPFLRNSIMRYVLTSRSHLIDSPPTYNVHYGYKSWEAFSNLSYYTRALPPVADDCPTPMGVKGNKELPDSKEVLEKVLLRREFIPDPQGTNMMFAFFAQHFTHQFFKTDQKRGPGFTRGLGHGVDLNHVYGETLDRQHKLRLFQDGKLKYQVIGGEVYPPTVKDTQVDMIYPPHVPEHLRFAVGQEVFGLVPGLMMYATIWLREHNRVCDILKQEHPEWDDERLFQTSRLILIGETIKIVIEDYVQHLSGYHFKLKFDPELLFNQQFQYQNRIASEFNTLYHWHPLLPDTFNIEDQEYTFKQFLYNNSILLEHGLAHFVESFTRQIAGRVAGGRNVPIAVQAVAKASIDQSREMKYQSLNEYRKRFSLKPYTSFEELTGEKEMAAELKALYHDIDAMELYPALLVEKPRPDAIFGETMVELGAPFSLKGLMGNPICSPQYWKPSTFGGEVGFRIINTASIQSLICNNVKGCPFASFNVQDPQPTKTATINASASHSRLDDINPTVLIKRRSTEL
T3 sequence (Q63921 whole entry): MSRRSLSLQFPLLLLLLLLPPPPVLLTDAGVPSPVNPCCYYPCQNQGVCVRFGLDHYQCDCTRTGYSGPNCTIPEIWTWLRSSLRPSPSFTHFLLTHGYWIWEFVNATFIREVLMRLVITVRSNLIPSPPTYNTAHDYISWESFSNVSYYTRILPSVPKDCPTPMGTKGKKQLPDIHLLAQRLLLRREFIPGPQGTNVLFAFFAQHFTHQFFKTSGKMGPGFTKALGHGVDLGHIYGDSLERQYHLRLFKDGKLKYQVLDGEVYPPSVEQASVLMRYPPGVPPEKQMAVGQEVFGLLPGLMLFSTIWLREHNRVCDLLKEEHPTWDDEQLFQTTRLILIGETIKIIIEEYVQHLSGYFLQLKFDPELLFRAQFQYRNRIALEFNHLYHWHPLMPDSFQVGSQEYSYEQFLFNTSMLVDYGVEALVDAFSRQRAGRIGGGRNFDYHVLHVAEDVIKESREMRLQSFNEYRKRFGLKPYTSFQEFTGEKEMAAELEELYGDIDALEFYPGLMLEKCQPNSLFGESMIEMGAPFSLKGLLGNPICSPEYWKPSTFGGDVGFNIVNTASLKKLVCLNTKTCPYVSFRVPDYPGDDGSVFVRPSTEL

[4] = target: T4, Polyunsaturated fatty acid 5-lipoxygenase (Rattus norvegicus, UniProt P12527); assay: Inhibition 5-lipoxygenase mediated LTB4 formation in rat basophilic leukemia (RBL-1) cells
T4 sequence (P12527 whole entry): T1 sequence (whole entry)
Method in brief: as §1, with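 “Washed” for “RBL-1 cells grown at 37 °C in suspension in MEM with 12% FBS under 5% CO₂. Washed”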

[5] = target: T2, Cyclooxygenase (Rattus norvegicus); assay: Inhibition of PGF2-alpha formation in Prostaglandin G/H synthase assay in an intact rat basophilic leukemia (RBL-1) cell line at 10 uM; method in brief: as §2
[6] = target: T1, Polyunsaturated fatty acid 5-lipoxygenase (Rattus norvegicus); assay: Inhibition of LTB4 in whole cell 5-lipoxygenase assay in an intact rat basophilic leukemia (RBL-1) cell line at 10 uM; method in brief: as §1
[7] = target: T1, Polyunsaturated fatty acid 5-lipoxygenase (Rattus norvegicus); assay: Inhibition of LTB4 in whole cell 5-lipoxygenase assay in an intact rat basophilic leukemia (RBL-1) cell line; method in brief: as §1

inhibition [1]: < 40%
inhibition [2]: < 40%
SMILES: Cc1ccc(Cl)c(Nc2ccccc2-c2nnc(O)n2C)c1Cl

IC50 [3]: 7100 nM
SMILES: Nc1nnc(-c2ccccc2Nc2cccc(C(F)(F)F)c2)o1

IC50 [3]: 1700 nM
SMILES: Cc1ccc(Cl)c(Nc2ccccc2-c2nnc(S)s2)c1Cl

inhibition [1]: < 40%
inhibition [2]: < 40%
SMILES: Cc1ccc(Cl)c(Nc2ccccc2-c2n[nH]c(S)n2)c1Cl

IC50 [3]: 1000 nM
SMILES: N#CNc1nnc(-c2ccccc2Nc2cccc(C(F)(F)F)c2)o1

IC50 [3]: 30000 nM
IC50 [4]: 12000 nM
SMILES: Cn1c(S)nnc1-c1ccccc1Nc1cccc(C(F)(F)F)c1

IC50 [3]: 11000 nM
SMILES: Nc1nnc(-c2ccccc2Nc2cccc(C(F)(F)F)c2)s1

inhibition [1]: 86%
inhibition [2]: < 40%
SMILES: Cc1ccc(Cl)c(Nc2ccccc2-c2nnc(S)n2C)c1Cl

IC50 [3]: 1900 nM
IC50 [4]: 290 nM
SMILES: Cc1ccc(Cl)c(Nc2ccccc2-c2nnc(NC#N)s2)c1Cl

inhibition [1]: < 40%
SMILES: FC(F)(F)c1cccc(Nc2ccccc2-c2n[nH]c(S)n2)c1

SMILES: Cc1ccc(Cl)c(Nc2ccccc2-c2nnc(NC#N)o2)c1Cl
IC50 [3]: 250 nM

inhibition [5]: < 40%
inhibition [6]: < 40%
SMILES: Oc1n[nH]c(-c2ccccc2Nc2cccc(C(F)(F)F)c2)n1

IC50 [7]: 7400 nM
SMILES: Oc1nnc(-c2ccccc2Nc2cccc(C(F)(F)F)c2)s1

IC50 [3]: 2600 nM
IC50 [4]: 1700 nM
SMILES: N#CNc1nnc(-c2ccccc2Nc2cccc(C(F)(F)F)c2)s1

inhibition [5]: < 40%
inhibition [6]: 45%
SMILES: Cc1ccc(Cl)c(Nc2ccccc2-c2nnc(N)o2)c1Cl

inhibition [1]: < 40%
inhibition [2]: < 40%
SMILES: Cn1c(O)nnc1-c1ccccc1Nc1cccc(C(F)(F)F)c1

IC50 [3]: 6100 nM
IC50 [4]: 690 nM
SMILES: Cc1ccc(Cl)c(Nc2ccccc2-c2nnc(N)s2)c1Cl
